Results reported in ChEMBL document CHEMBL4765235, “Discovery of N-[Bis(4-methoxyphenyl)methyl]-4-hydroxy-2-(pyridazin-3-yl)pyrimidine-5-carboxamide (MK-8617), an Orally Active Pan-Inhibitor of Hypoxia-Inducible Factor Prolyl Hydroxylase 1-3 (HIF PHD1-3) for the Treatment of Anemia” (J Med Chem, 2016).
Each block holds one compound with its values, some of them ahead of it.

Key:
[1] = In vivo inhibition of HIF-PHD2 in C57BL/6 mouse assessed as serum erythropoietin level at 5 mg/kg, iv measured after 4 hrs; format: functional
Summary of the method: (§1)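 Mouse pharmacodynamic EPO assay (MoPED). Compound dosed iv; serum EPO measured 4 hr after dosing and reported in pg/mL. Minimum effective dose is the lowest dose giving EPO elevation.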

[2] = In vivo inhibition of HIF-PHD2 in C57BL/6 mouse assessed as serum erythropoietin level at 15 mg/kg, iv measured after 4 hrs; format: functional; summary of the method: as §1
[3] = Oral bioavailability in rat at 2 mg/kg; format: ADME, organism-based; details: in vivo
[4] = Half life in rat at 2 mg/kg, po or 1 mg/kg, iv; format: ADME, organism-based; details: in vivo
[5] = Half life in dog at 1 mg/kg, po or 0.5 mg/kg, iv; format: ADME, organism-based, Canis lupus familiaris; details: in vivo
Summary of the method: (§2)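 Single-dose PK at 1 mg/kg po and 0.5 mg/kg iv. Mouse clearance is from blood; dog and rhesus clearance is from plasma. Mouse vehicle, both routes: DMSO:PEG400:water (5:40:55, v/v/v). Dog and monkey iv vehicle: PEG200:12%HPCD:water (30:12:58 v/v/v). Dog and monkey po vehicle: Imwitor:Tween (1:1 w/w).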

[6] = biological target: T1, Egl nine homolog 1 (Homo sapiens, UniProt Q9GZT9); experiment: Inhibition of FLAG-tagged full-length HIF-PHD2 (unknown origin) expressed in baculovirus infected Sf9 cells using 2-oxoglutarate and HIF1alpha biotinyl-DLDLEMLAPYIPMDDDFQL as peptide substrates preincubated for 30 mins followed by substrate addition and measured after 2 hrs by LANCE assay
[7] = In vivo inhibition of HIF-PHD2 in C57BL/6 mouse assessed as serum erythropoietin level at 50 mg/kg, iv measured after 4 hrs; format: functional; summary of the method: as §1
[8] = Oral bioavailability in mouse at 2 mg/kg; format: ADME, organism-based; details: in vivo
[9] = Cmax in mouse at 2 mg/kg, po or 1 mg/kg, iv; format: ADME, organism-based; parameters: dose 2 mg/kg; details: in vivo
[10] = Clearance in mouse at 2 mg/kg, po or 1 mg/kg, iv; format: ADME, organism-based; details: in vivo
[11] = Volume of distribution at steady state in mouse at 2 mg/kg, po or 1 mg/kg, iv; format: ADME, organism-based; details: in vivo, read-out: Vdss
[12] = Half life in mouse at 2 mg/kg, po or 1 mg/kg, iv; format: ADME, organism-based; details: in vivo
[13] = Protein binding in mouse plasma assessed as unbound fraction at 2 mg/kg, po or 1 mg/kg, iv; format: ADME, organism-based; details: read-out: PPB
[14] = Cmax in rat at 2 mg/kg, po or 1 mg/kg, iv; format: ADME, organism-based; parameters: dose 2 mg/kg; details: in vivo
[15] = Clearance in rat at 2 mg/kg, po or 1 mg/kg, iv; format: ADME, organism-based; details: in vivo
[16] = Volume of distribution at steady state in rat at 2 mg/kg, po or 1 mg/kg, iv; format: ADME, organism-based; details: in vivo, read-out: Vdss
[17] = Protein binding in rat plasma assessed as unbound fraction at 2 mg/kg, po or 1 mg/kg, iv; format: ADME, organism-based; details: read-out: PPB
[18] = Oral bioavailability in dog at 1 mg/kg; format: ADME, organism-based, Canis lupus familiaris; details: in vivo
Summary of the method: (§3)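 Dog and rhesus monkey dosed 1 mg/kg po and 0.5 mg/kg iv. The iv vehicle was PEG200:12%HPCD:water (30:12:58 v/v/v); the po vehicle was Imwitor:Tween (1:1 w/w). Clearance was measured in plasma. Protein binding was measured in 100% serum.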

[19] = Cmax in dog at 1 mg/kg, po or 0.5 mg/kg, iv; format: ADME, organism-based, Canis lupus familiaris; parameters: dose 1 mg/kg; details: in vivo; summary of the method: as §2
[20] = Clearance in dog at 1 mg/kg, po or 0.5 mg/kg, iv; format: ADME, organism-based, Canis lupus familiaris; details: in vivo; summary of the method: as §2
[21] = Volume of distribution at steady state in dog at 1 mg/kg, po or 0.5 mg/kg, iv; format: ADME, organism-based, Canis lupus familiaris; details: in vivo, read-out: Vdss; summary of the method: as §3
[22] = Protein binding in dog plasma assessed as unbound fraction at 1 mg/kg, po or 0.5 mg/kg, iv; format: ADME, organism-based, Canis lupus familiaris; details: read-out: PPB
[23] = Oral bioavailability in rhesus monkey at 1 mg/kg; format: ADME, organism-based, Macaca mulatta; details: in vivo; summary of the method: as §3
[24] = Cmax in rhesus monkey at 1 mg/kg, po or 0.5 mg/kg, iv; format: ADME, organism-based, Macaca mulatta; parameters: dose 1 mg/kg; details: in vivo; summary of the method: as §2
[25] = Clearance in rhesus monkey at 1 mg/kg, po or 0.5 mg/kg, iv; format: ADME, organism-based, Macaca mulatta; details: in vivo; summary of the method: as §2
[26] = Volume of distribution at steady state in rhesus monkey at 1 mg/kg, po or 0.5 mg/kg, iv; format: ADME, organism-based, Macaca mulatta; details: in vivo, read-out: Vdss; summary of the method: as §3
[27] = Half life in rhesus monkey at 1 mg/kg, po or 0.5 mg/kg, iv; format: ADME, organism-based, Macaca mulatta; details: in vivo; summary of the method: as §2
[28] = Protein binding in rhesus monkey plasma assessed as unbound fraction at 1 mg/kg, po or 0.5 mg/kg, iv; format: ADME, organism-based, Macaca mulatta; details: read-out: PPB
[29] = In vivo inhibition of HIF-PHD2 in iv dosed C57BL/6 mouse assessed as minimum effective dose causing increase in serum erythropoietin levels measured after 4 hrs; format: functional; details: C57BL/6, iv, read-out: MED; summary of the method: as §1
[30] = In vivo inhibition of HIF-PHD2 in C57BL/6 mouse assessed as serum erythropoietin level at 100 mg/kg, iv measured after 4 hrs; format: functional; summary of the method: as §1
[31] = In vivo inhibition of HIF-PHD2 in C57BL/6 mouse assessed as serum erythropoietin level at 1.5 mg/kg, iv measured after 4 hrs; format: functional; summary of the method: as §1
[32] = biological target: Voltage-gated inwardly rectifying potassium channel KCNH2 (Homo sapiens, UniProt Q12809); experiment: Inhibition of human ERG
[33] = Plasma clearance in rat at 2 mg/kg, po or 1 mg/kg, iv; format: ADME, organism-based
[34] = biological target: T1, Egl nine homolog 1; experiment: Inhibition of HIF-PHD2 (unknown origin)

T1 sequence (Q9GZT9 whole entry): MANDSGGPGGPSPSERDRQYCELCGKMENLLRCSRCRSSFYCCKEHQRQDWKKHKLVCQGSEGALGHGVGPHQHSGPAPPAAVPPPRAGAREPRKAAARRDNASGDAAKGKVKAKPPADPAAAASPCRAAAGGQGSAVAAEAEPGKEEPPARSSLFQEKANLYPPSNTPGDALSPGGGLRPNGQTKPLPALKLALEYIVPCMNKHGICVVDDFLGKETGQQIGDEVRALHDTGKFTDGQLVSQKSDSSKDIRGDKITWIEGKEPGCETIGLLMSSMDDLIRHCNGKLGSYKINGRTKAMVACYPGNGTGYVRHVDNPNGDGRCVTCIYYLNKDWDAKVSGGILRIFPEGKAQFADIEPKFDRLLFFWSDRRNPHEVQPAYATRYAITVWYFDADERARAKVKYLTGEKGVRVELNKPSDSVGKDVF
Voltage-gated inwardly rectifying potassium channel KCNH2, sequence (Q12809 whole entry): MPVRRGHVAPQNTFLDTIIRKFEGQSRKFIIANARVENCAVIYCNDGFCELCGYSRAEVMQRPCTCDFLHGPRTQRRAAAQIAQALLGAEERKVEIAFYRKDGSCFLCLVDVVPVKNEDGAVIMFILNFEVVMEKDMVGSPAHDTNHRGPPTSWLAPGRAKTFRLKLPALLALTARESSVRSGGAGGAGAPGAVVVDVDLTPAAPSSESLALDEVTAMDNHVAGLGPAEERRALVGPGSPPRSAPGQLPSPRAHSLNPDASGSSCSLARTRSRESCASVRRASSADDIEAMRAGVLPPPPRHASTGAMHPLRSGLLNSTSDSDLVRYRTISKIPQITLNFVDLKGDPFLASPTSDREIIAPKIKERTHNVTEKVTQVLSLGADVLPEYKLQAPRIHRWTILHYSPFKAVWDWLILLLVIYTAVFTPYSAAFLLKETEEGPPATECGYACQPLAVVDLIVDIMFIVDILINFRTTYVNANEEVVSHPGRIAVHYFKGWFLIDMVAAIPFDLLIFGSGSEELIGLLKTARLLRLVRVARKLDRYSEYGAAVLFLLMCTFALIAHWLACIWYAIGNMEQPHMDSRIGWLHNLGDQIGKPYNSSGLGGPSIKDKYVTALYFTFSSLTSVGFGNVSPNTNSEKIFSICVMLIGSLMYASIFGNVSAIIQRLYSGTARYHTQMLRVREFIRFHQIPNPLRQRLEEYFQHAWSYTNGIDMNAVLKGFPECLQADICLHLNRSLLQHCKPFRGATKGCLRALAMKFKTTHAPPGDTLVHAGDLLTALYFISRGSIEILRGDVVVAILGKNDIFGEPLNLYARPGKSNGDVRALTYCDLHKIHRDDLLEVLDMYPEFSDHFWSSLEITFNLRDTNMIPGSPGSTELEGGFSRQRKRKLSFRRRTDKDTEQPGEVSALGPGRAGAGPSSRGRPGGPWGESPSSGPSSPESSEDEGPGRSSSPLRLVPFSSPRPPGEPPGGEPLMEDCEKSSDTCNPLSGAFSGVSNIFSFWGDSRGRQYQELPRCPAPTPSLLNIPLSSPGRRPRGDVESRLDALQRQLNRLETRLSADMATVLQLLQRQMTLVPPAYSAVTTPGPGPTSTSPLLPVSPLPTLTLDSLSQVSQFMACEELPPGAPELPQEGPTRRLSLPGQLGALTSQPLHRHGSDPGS

SMILES: C[C@H](NC(=O)c1cnc(-n2cccn2)nc1O)c1ccccc1
Activity [1]: 690 pg/mL
Activity [2]: 10000 pg/mL

SMILES: O=C(NC(c1ccccc1)c1ccccc1)c1cnc(-n2cccn2)nc1O
Activity [2]: 2900 pg/mL

SMILES: C[C@@H](NC(=O)c1cnc(-n2cccn2)nc1O)c1ccccc1
Activity [2]: 322 pg/mL

SMILES: C[C@H](NC(=O)c1cnc(-n2cccn2)nc1O)c1ccc(F)cc1
Activity [2]: 16000 pg/mL
half-life [5]: 60 h

SMILES: O=C(NCc1ccc(Cl)cc1)c1cnc(-n2cccn2)nc1O
Activity [2]: 1100 pg/mL

SMILES: O=C(NCc1ccc(OC(F)(F)F)cc1)c1cnc(-n2cccn2)nc1O
Activity [2]: 180 pg/mL
Activity [7]: 8900 pg/mL

SMILES: C[C@@H](NC(=O)c1cnc(-n2cccn2)nc1O)c1ccc(F)cc1
Activity [2]: 350 pg/mL

SMILES: COc1ccc(C(NC(=O)c2cnc(-n3cccn3)nc2O)c2ccc(OC)cc2)cc1
minimal effective dose [29]: 1.5 mg/kg
Activity [1]: 740 pg/mL
Activity [2]: 31000 pg/mL
Activity [31]: 190 pg/mL

SMILES: O=C(NC(c1ccccc1)c1ccccc1)c1cnc(-c2cccnn2)nc1O
Activity [1]: 380 pg/mL
Activity [2]: 1600 pg/mL
IC50 [32]: > 30000 nM

SMILES: Cc1nc(-c2ncc(C(=O)NC(C)(C)c3ccccc3)c(O)n2)cs1
Activity [30]: 110 pg/mL

SMILES: O=C(NCc1ccc(F)cc1)c1cnc(-c2ccccn2)nc1O
minimal effective dose [29]: 100 mg/kg
Activity [30]: 1200 pg/mL
IC50 [32]: > 30000 nM
bioavailability [3]: 67%
Vd [16]: 0.35 L/kg
half-life [4]: 3.3 h
clearance [33]: 2 mL/min/kg
IC50 [34]: 110 nM

Second part, led by results:

bioavailability [3]: 3%
half-life [4]: 2.1 h
SMILES: CC(C)(NC(=O)c1cnc(-n2cc(C(=O)O)cn2)nc1O)c1ccccc1
Activity [2]: 1900 pg/mL

half-life [5]: 94 h
SMILES: COc1ccc([C@H](C)NC(=O)c2cnc(-n3cccn3)nc2O)cc1
Activity [2]: 5300 pg/mL

IC50 [6]: > 2700 nM
SMILES: CC(C)(NC(=O)c1cnc(-c2ccc(C(F)(F)F)cn2)nc1O)c1ccccc1

bioavailability [8]: 98%
Cmax [9]: 30 µM
clearance [10]: 1 mL/min/kg
Vd [11]: 0.3 L/kg
half-life [12]: 3.7 h
fraction unbound [13]: 0.093
bioavailability [3]: 99%
Cmax [14]: 49 µM
clearance [15]: 0.2 mL/min/kg
Vd [16]: 0.06 L/kg
half-life [4]: 4.2 h
fraction unbound [17]: 0.012
bioavailability [18]: 61%
Cmax [19]: 11 µM
clearance [20]: 0.004 mL/min/kg
Vd [21]: 0.1 L/kg
half-life [5]: > 100 h
fraction unbound [22]: 0.027
bioavailability [23]: 71%
Cmax [24]: 22 µM
clearance [25]: 0.001 mL/min/kg
Vd [26]: 0.13 L/kg
half-life [27]: 95 h
fraction unbound [28]: 0.004
SMILES: CC(C)(NC(=O)c1cnc(-n2cccn2)nc1O)c1ccccc1
Activity [1]: 460 pg/mL
Activity [2]: 5000 pg/mL
Activity [7]: 24000 pg/mL

bioavailability [3]: 5%
half-life [4]: 0.23 h
SMILES: CC(C)(NC(=O)c1cnc(-c2cc(C(=O)O)ccn2)nc1O)c1ccccc1
minimal effective dose [29]: 15 mg/kg
Activity [2]: 220 pg/mL

half-life [5]: 143 h
SMILES: O=C(NCc1ccc(-c2ccccc2)cc1)c1cnc(-n2cccn2)nc1O

bioavailability [3]: 61%
half-life [4]: 2.9 h
SMILES: CC(C)(NC(=O)c1cnc(-c2cscn2)nc1O)c1ccccc1
Activity [30]: 2100 pg/mL
